Test results reported in ChEMBL document CHEMBL1938335, “2-(4-Methylsulfonylaminophenyl) propanamide TRPV1 antagonists: Structure-activity relationships in the B and C-regions” (Bioorg Med Chem, 2012).

Key:
[1] = target: T1, Transient receptor potential cation channel subfamily V member 1 (Rattus norvegicus, UniProt O35433); test: Agonist activity at rat TRPV1 expressed in CHO cells by 45Ca2+ uptake assay; type: functional, cell-based
[2] = target: T1, Transient receptor potential cation channel subfamily V member 1; test: Displacement of [3H]RTX from rat TRPV1 expressed in CHO cells; type: cell-based
Procedure, shortened: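 Competitive binding against [3H]RTX on rat TRPV1 heterologously expressed in CHO cells. Affinity reported as Ki (nM). Values are mean ± SEM from 3 or more experiments.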

[3] = target: T1, Transient receptor potential cation channel subfamily V member 1; test: Antagonist activity at rat TRPV1 expressed in CHO cells by 45Ca2+ uptake assay

T1 sequence (O35433 whole entry): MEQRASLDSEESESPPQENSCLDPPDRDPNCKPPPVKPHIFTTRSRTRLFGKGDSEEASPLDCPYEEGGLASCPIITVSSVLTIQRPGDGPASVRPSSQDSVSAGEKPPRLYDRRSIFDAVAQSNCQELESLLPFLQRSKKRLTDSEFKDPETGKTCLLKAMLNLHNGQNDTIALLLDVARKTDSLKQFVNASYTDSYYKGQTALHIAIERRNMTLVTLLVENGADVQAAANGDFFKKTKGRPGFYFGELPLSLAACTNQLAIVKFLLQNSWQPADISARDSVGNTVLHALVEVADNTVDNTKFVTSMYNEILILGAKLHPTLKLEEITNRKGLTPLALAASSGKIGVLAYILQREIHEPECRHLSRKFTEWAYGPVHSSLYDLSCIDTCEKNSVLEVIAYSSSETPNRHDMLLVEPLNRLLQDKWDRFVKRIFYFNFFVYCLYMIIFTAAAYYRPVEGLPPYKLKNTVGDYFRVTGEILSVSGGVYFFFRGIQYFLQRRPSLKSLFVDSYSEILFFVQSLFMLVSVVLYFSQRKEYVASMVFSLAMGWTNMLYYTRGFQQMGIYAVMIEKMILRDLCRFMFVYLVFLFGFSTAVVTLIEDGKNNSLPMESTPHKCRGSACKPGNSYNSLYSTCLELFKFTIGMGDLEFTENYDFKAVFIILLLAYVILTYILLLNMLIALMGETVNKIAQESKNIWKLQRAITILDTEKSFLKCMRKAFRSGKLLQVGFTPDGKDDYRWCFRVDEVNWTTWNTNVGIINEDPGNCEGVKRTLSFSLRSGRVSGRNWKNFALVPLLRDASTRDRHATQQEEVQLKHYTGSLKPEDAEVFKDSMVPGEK

CC(C)(C)c1ccc(CNC(=O)C(C)(C)c2ccc(NS(C)(=O)=O)cc2)cc1
EC50 [1]: Not Active | Ki ([2]; read-out: Ki): 0.43 µM

CC(C)(C)c1ccc(CNC(=O)C2(c3ccc(NS(C)(=O)=O)cc3)CC2)cc1
EC50 [1]: Not Active

CC(C)(C)c1ccc(CNC(=O)C(C)(C)c2ccc(NS(C)(=O)=O)c(F)c2)cc1
EC50 [1]: Not Active

COc1cc(C(C)(C)C(=O)NCc2ccc(C(C)(C)C)cc2)ccc1NS(C)(=O)=O
EC50 [1]: Not Active | Ki ([2]; read-out: Ki): 0.414 µM | Ki [3]: 0.707 µM

CC(C)(C)c1ccc(CNC(=O)C2(c3ccc(NS(C)(=O)=O)c(F)c3)CC2)cc1
EC50 [1]: Not Active | Ki ([2]; cho): Not Active

COc1cc(C2(C(=O)NCc3ccc(C(C)(C)C)cc3)CC2)ccc1NS(C)(=O)=O
EC50 [1]: Not Active

CC(NC(=O)Cc1ccc(C(C)(C)C)cc1)c1ccc(NS(C)(=O)=O)c(F)c1 (centres undefined)
EC50 [1]: Not Active | Ki ([2]; read-out: Ki): 2.1 µM

CC(NC(=O)CCc1ccc(C(C)(C)C)cc1)c1ccc(NS(C)(=O)=O)c(F)c1 (centres undefined)
EC50 [1]: Not Active

CC(NC(=O)/C=C/c1ccc(C(C)(C)C)cc1)c1ccc(NS(C)(=O)=O)c(F)c1 (centres undefined)
EC50 [1]: Not Active

CC(C(=O)NCc1ccc(Cl)cc1)c1ccc(NS(C)(=O)=O)c(F)c1 (centres undefined)
EC50 [1]: Not Active

CC(C(=O)NCc1ccc(Br)cc1)c1ccc(NS(C)(=O)=O)c(F)c1 (centres undefined)
EC50 [1]: Not Active | Ki ([2]; read-out: Ki): 0.412 µM | Ki [3]: 0.25 µM

CC(C(=O)NCc1ccc(I)cc1)c1ccc(NS(C)(=O)=O)c(F)c1 (centres undefined)
EC50 [1]: Not Active | Ki ([2]; read-out: Ki): 0.502 µM | Ki [3]: 0.107 µM

CC(C(=O)NCc1ccc(Cl)c(Cl)c1)c1ccc(NS(C)(=O)=O)c(F)c1 (centres undefined)
EC50 [1]: Not Active

CC(C(=O)NCc1ccc(C(F)(F)F)cc1)c1ccc(NS(C)(=O)=O)c(F)c1 (centres undefined)
EC50 [1]: Not Active

COc1ccc(CNC(=O)C(C)c2ccc(NS(C)(=O)=O)c(F)c2)cc1 (centres undefined)
EC50 [1]: Not Active | Ki ([2]; read-out: Ki): 7.8 µM | Ki [3]: 5.35 µM

Cc1ccc(CNC(=O)C(C)c2ccc(NS(C)(=O)=O)c(F)c2)cc1 (centres undefined)
EC50 [1]: Not Active | Ki ([2]; read-out: Ki): 3.1 µM | Ki [3]: 0.93 µM

CC(C)c1ccc(CNC(=O)C(C)c2ccc(NS(C)(=O)=O)c(F)c2)cc1 (centres undefined)
EC50 [1]: Not Active

CC(C(=O)NCc1ccc(C2CC2)cc1)c1ccc(NS(C)(=O)=O)c(F)c1 (centres undefined)
EC50 [1]: Not Active | Ki ([2]; read-out: Ki): 0.411 µM | Ki [3]: 0.0555 µM

CC(C(=O)NCc1ccc(C2C=CCC2)cc1)c1ccc(NS(C)(=O)=O)c(F)c1 (centres undefined)
EC50 [1]: Not Active | Ki ([2]; read-out: Ki): 0.162 µM | Ki [3]: 0.015 µM

CC(C(=O)NCc1ccc(C2CCCC2)cc1)c1ccc(NS(C)(=O)=O)c(F)c1 (centres undefined)
EC50 [1]: Not Active | Ki ([2]; read-out: Ki): 0.093 µM | Ki [3]: 0.0208 µM

CC(C(=O)NCc1ccc(C2CCCCC2)cc1)c1ccc(NS(C)(=O)=O)c(F)c1 (centres undefined)
EC50 [1]: Not Active | Ki ([2]; read-out: Ki): 0.138 µM | Ki [3]: 0.043 µM

CC(C(=O)NCc1ccc(-c2ccccc2)cc1)c1ccc(NS(C)(=O)=O)c(F)c1 (centres undefined)
EC50 [1]: Not Active

CC(C(=O)NCc1ccc(C(C)(C)C)cc1Br)c1ccc(NS(C)(=O)=O)c(F)c1 (centres undefined)
EC50 [1]: Not Active | Ki ([2]; read-out: Ki): 0.047 µM | Ki [3]: 0.0127 µM

CC(C(=O)NCc1ccc(C(C)(C)C)cc1C#N)c1ccc(NS(C)(=O)=O)c(F)c1 (centres undefined)
EC50 [1]: Not Active | Ki ([2]; read-out: Ki): 0.044 µM | Ki [3]: 0.04 µM

CC(C(=O)NC1CCCc2ccccc21)c1ccc(NS(C)(=O)=O)c(F)c1 (centres undefined)
EC50 [1]: Not Active

CC(C(=O)NCCc1ccc(C(C)(C)C)cc1)c1ccc(NS(C)(=O)=O)c(F)c1 (centres undefined)
EC50 [1]: Not Active

Cc1ccc(CCCNC(=O)[C@H](C)c2ccc(NS(C)(=O)=O)c(F)c2)cc1C
EC50 [1]: Not Active

Cc1ccc(CCCNC(=O)[C@@H](C)c2ccc(NS(C)(=O)=O)c(F)c2)cc1C
EC50 [1]: Not Active | Ki ([2]; read-out: Ki): 0.257 µM

Cc1ccc(/C=C/CNC(=O)C(C)c2ccc(NS(C)(=O)=O)c(F)c2)cc1C (centres undefined)
EC50 [1]: Not Active

CC(C(=O)NC/C=C/c1ccc(Cl)cc1)c1ccc(NS(C)(=O)=O)c(F)c1 (centres undefined)
EC50 [1]: Not Active

CC(C(=O)NOCc1ccccc1)c1ccc(NS(C)(=O)=O)c(F)c1 (centres undefined)
EC50 [1]: Not Active

CC(C(=O)NC(c1ccccc1)c1ccccc1)c1ccc(NS(C)(=O)=O)c(F)c1 (centres undefined)
EC50 [1]: Not Active

CC(C(=O)NCC(c1ccccc1)c1ccccc1)c1ccc(NS(C)(=O)=O)c(F)c1 (centres undefined)
EC50 [1]: Not Active

CC(C(=O)NCCC(c1ccccc1)c1ccccc1)c1ccc(NS(C)(=O)=O)c(F)c1 (centres undefined)
EC50 [1]: Not Active | Ki ([2]; read-out: Ki): 0.13 µM

CC(C(=O)NCC1CC1(c1ccccc1)c1ccccc1)c1ccc(NS(C)(=O)=O)c(F)c1 (centres undefined)
EC50 [1]: Not Active | Ki ([2]; read-out: Ki): 0.188 µM | Ki [3]: 0.148 µM

CC(C(=O)NCCN(c1ccccc1)c1ccccc1)c1ccc(NS(C)(=O)=O)c(F)c1 (centres undefined)
EC50 [1]: Not Active | Ki ([2]; read-out: Ki): 0.115 µM | Ki [3]: 0.047 µM

Cc1ccc(C(CCNC(=O)C(C)c2ccc(NS(C)(=O)=O)c(F)c2)c2ccc(C)cc2)cc1 (centres undefined)
EC50 [1]: Not Active | Ki ([2]; read-out: Ki): 0.096 µM | Ki [3]: 0.0321 µM

Cc1ccc(C(=CCNC(=O)C(C)c2ccc(NS(C)(=O)=O)c(F)c2)c2ccc(C)cc2)cc1 (centres undefined)
EC50 [1]: Not Active | Ki ([2]; read-out: Ki): 0.0309 µM

CC(C(=O)NCCC(c1ccc(F)cc1)c1ccc(F)cc1)c1ccc(NS(C)(=O)=O)c(F)c1 (centres undefined)
EC50 [1]: Not Active | Ki ([2]; read-out: Ki): 0.079 µM | Ki [3]: 0.0248 µM

CC(C(=O)NCC=C(c1ccc(F)cc1)c1ccc(F)cc1)c1ccc(NS(C)(=O)=O)c(F)c1 (centres undefined)
EC50 [1]: Not Active

CC(C(=O)NCC=C(c1ccc(Cl)cc1)c1ccc(Cl)cc1)c1ccc(NS(C)(=O)=O)c(F)c1 (centres undefined)
EC50 [1]: Not Active | Ki ([2]; read-out: Ki): 0.0296 µM | Ki [3]: 0.0245 µM

Cc1ccc(C(CCNC(=O)C(C)c2ccc(NS(C)(=O)=O)c(F)c2)c2ccc(F)cc2)cc1 (centres undefined)
EC50 [1]: Not Active | Ki ([2]; read-out: Ki): 0.121 µM | Ki [3]: 0.031 µM

CC(C(=O)NCC=C1c2ccccc2CCc2ccccc21)c1ccc(NS(C)(=O)=O)c(F)c1 (centres undefined)
EC50 [1]: Not Active

CC(C(=O)NCC=C1c2ccccc2C=Cc2ccccc21)c1ccc(NS(C)(=O)=O)c(F)c1 (centres undefined)
EC50 [1]: Not Active | Ki ([2]; read-out: Ki): 0.117 µM | Ki [3]: 0.163 µM

Cc1ccc(CCCNC(=O)C(C)c2ccc(NS(C)(=O)=O)c(F)c2)cc1C (racemic)
EC50 [1]: Not Active | Ki ([2]; read-out: Ki): 0.413 µM | Ki [3]: 0.097 µM
